Measurements taken from ChEMBL document CHEMBL4689842, “EUbOPEN Chemogenomics Library wave 1” (2021).

Tested on: Fibroblast
Test: Multiplex assay against human fibroblast
Format: toxicity, cell-based
Method in brief: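 Cells stained live at seeding with Hoechst33342, BioTracker Green Microtubule Cytoskeleton Dye, MitoTracker Red and Annexin V Alexa Fluor 680 were imaged on a CQ1 microscope at 37°C and 5% CO2 after compound addition. Their classification by CellPathfinder machine-learning gating ran from Hoechst high-intensity objects versus normal cells, to healthy, pyknosed or fragmented nuclei among normal cells, to mitotic or apoptotic among pyknosed cells. Tubulin, mitochondrial-mass and membrane-permeability phenotypes are per cents of healthy-nucleus cells.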

[1] = 12 h, 1 µM, compound concentration 1 uM, replicate 1
[2] = 12 h, 1 µM, compound concentration 1 uM, replicate 2
[3] = 12 h, 10 µM, compound concentration 10 uM, replicate 1
[4] = 12 h, 10 µM, compound concentration 10 uM, replicate 2
[5] = 24 h, 1 µM, compound concentration 1 uM, replicate 1
[6] = 24 h, 1 µM, compound concentration 1 uM, replicate 2
[7] = 24 h, 10 µM, compound concentration 10 uM, replicate 1
[8] = 24 h, 10 µM, compound concentration 10 uM, replicate 2
[9] = 48 h, 1 µM, compound concentration 1 uM, replicate 1
[10] = 48 h, 1 µM, compound concentration 1 uM, replicate 2
[11] = 48 h, 10 µM, compound concentration 10 uM, replicate 1
[12] = 48 h, 10 µM, compound concentration 10 uM, replicate 2

COc1ccc(-c2ccc3ncc4c(c3c2)n(-c2ccc(N3CCNCC3)c(C(F)(F)F)c2)c(=O)n4C)cn1.O=C(O)/C=C\C(=O)O [BGT-226]
Population Apoptotic (%) [1]: 67% | Population Fragmented Nuclei (%) [1]: 34% | Population Healthy Nuclei (%) [1]: 14% | Population Hoechst High Intensity Objects (%) [1]: 14% | Population Membrane Permeable-Phenotype (%) [1]: 26% | Population Mitochondria Different-Phenotype (%) [1]: 33% | Population Mitotic Cells (%) [1]: 32% | Population Normal (%) [1]: 85% | Population Pyknosed Nuclei (%) [1]: 50% | Population Tubulin-Different-Phenotype (%) [1]: 93% | Total Cell Count [1]: 122 | Population Apoptotic (%) [2]: 81% | Population Fragmented Nuclei (%) [2]: 24% | Population Healthy Nuclei (%) [2]: 45% | Population Hoechst High Intensity Objects (%) [2]: 17% | Population Membrane Permeable-Phenotype (%) [2]: 70% | Population Mitochondria Different-Phenotype (%) [2]: 94% | Population Mitotic Cells (%) [2]: 18% | Population Normal (%) [2]: 82% | Population Pyknosed Nuclei (%) [2]: 29% | Population Tubulin-Different-Phenotype (%) [2]: 94% | Total Cell Count [2]: 45 | Population Apoptotic (%) [3]: 62% | Population Fragmented Nuclei (%) [3]: 27% | Population Healthy Nuclei (%) [3]: 2% | Population Hoechst High Intensity Objects (%) [3]: 14% | Population Membrane Permeable-Phenotype (%) [3]: 50% | Population Mitochondria Different-Phenotype (%) [3]: 0% | Population Mitotic Cells (%) [3]: 37% | Population Normal (%) [3]: 85% | Population Pyknosed Nuclei (%) [3]: 69% | Population Tubulin-Different-Phenotype (%) [3]: 0% | Total Cell Count [3]: 89 | Population Apoptotic (%) [4]: 100% | Population Fragmented Nuclei (%) [4]: 70% | Population Healthy Nuclei (%) [4]: 9% | Population Hoechst High Intensity Objects (%) [4]: 62% | Population Membrane Permeable-Phenotype (%) [4]: 24% | Population Mitochondria Different-Phenotype (%) [4]: 32% | Population Mitotic Cells (%) [4]: 0% | Population Normal (%) [4]: 37% | Population Pyknosed Nuclei (%) [4]: 19% | Population Tubulin-Different-Phenotype (%) [4]: 24% | Total Cell Count [4]: 675 | Population Apoptotic (%) [5]: 69% | Population Fragmented Nuclei (%) [5]: 45% | Population Healthy Nuclei (%) [5]: 12% | Population Hoechst High Intensity Objects (%) [5]: 18% | Population Membrane Permeable-Phenotype (%) [5]: 58% | Population Mitochondria Different-Phenotype (%) [5]: 16% | Population Mitotic Cells (%) [5]: 30% | Population Normal (%) [5]: 81% | Population Pyknosed Nuclei (%) [5]: 41% | Population Tubulin-Different-Phenotype (%) [5]: 50% | Total Cell Count [5]: 115 | Population Apoptotic (%) [6]: 83% | Population Fragmented Nuclei (%) [6]: 20% | Population Healthy Nuclei (%) [6]: 40% | Population Hoechst High Intensity Objects (%) [6]: 30% | Population Membrane Permeable-Phenotype (%) [6]: 66% | Population Mitochondria Different-Phenotype (%) [6]: 91% | Population Mitotic Cells (%) [6]: 16% | Population Normal (%) [6]: 69% | Population Pyknosed Nuclei (%) [6]: 40% | Population Tubulin-Different-Phenotype (%) [6]: 91% | Total Cell Count [6]: 43 | Population Apoptotic (%) [7]: 58% | Population Fragmented Nuclei (%) [7]: 23% | Population Healthy Nuclei (%) [7]: 32% | Population Hoechst High Intensity Objects (%) [7]: 26% | Population Membrane Permeable-Phenotype (%) [7]: 38% | Population Mitochondria Different-Phenotype (%) [7]: 0% | Population Mitotic Cells (%) [7]: 41% | Population Normal (%) [7]: 73% | Population Pyknosed Nuclei (%) [7]: 44% | Population Tubulin-Different-Phenotype (%) [7]: 52% | Total Cell Count [7]: 89 | Population Apoptotic (%) [8]: 100% | Population Fragmented Nuclei (%) [8]: 79% | Population Healthy Nuclei (%) [8]: 10% | Population Hoechst High Intensity Objects (%) [8]: 64% | Population Membrane Permeable-Phenotype (%) [8]: 69% | Population Mitochondria Different-Phenotype (%) [8]: 60% | Population Mitotic Cells (%) [8]: 0% | Population Normal (%) [8]: 35% | Population Pyknosed Nuclei (%) [8]: 9% | Population Tubulin-Different-Phenotype (%) [8]: 60% | Total Cell Count [8]: 614 | Population Apoptotic (%) [9]: 84% | Population Fragmented Nuclei (%) [9]: 55% | Population Healthy Nuclei (%) [9]: 25% | Population Hoechst High Intensity Objects (%) [9]: 38% | Population Membrane Permeable-Phenotype (%) [9]: 58% | Population Mitochondria Different-Phenotype (%) [9]: 11% | Population Mitotic Cells (%) [9]: 15% | Population Normal (%) [9]: 61% | Population Pyknosed Nuclei (%) [9]: 19% | Population Tubulin-Different-Phenotype (%) [9]: 47% | Total Cell Count [9]: 111 | Population Apoptotic (%) [10]: 62% | Population Fragmented Nuclei (%) [10]: 28% | Population Healthy Nuclei (%) [10]: 59% | Population Hoechst High Intensity Objects (%) [10]: 27% | Population Membrane Permeable-Phenotype (%) [10]: 19% | Population Mitochondria Different-Phenotype (%) [10]: 19% | Population Mitotic Cells (%) [10]: 37% | Population Normal (%) [10]: 72% | Population Pyknosed Nuclei (%) [10]: 11% | Population Tubulin-Different-Phenotype (%) [10]: 85% | Total Cell Count [10]: 188 | Population Apoptotic (%) [11]: 66% | Population Fragmented Nuclei (%) [11]: 57% | Population Healthy Nuclei (%) [11]: 37% | Population Hoechst High Intensity Objects (%) [11]: 42% | Population Membrane Permeable-Phenotype (%) [11]: 50% | Population Mitochondria Different-Phenotype (%) [11]: 4% | Population Mitotic Cells (%) [11]: 33% | Population Normal (%) [11]: 57% | Population Pyknosed Nuclei (%) [11]: 4% | Population Tubulin-Different-Phenotype (%) [11]: 58% | Total Cell Count [11]: 111 | Population Apoptotic (%) [12]: 25% | Population Fragmented Nuclei (%) [12]: 75% | Population Healthy Nuclei (%) [12]: 17% | Population Hoechst High Intensity Objects (%) [12]: 44% | Population Membrane Permeable-Phenotype (%) [12]: 44% | Population Mitochondria Different-Phenotype (%) [12]: 33% | Population Mitotic Cells (%) [12]: 75% | Population Normal (%) [12]: 55% | Population Pyknosed Nuclei (%) [12]: 7% | Population Tubulin-Different-Phenotype (%) [12]: 55% | Total Cell Count [12]: 94
